Screening results from PubChem BioAssay.
This is one part of a sample in which hits are shown more often than they occur.
Lmaj promast – Leishmania major promastigote growth inhibition, primary screen | Leishmania major promastigotes, resazurin fluorescence viability | inhibition, % at 10 µM | AID 1063, 2008 | 9% of 200,000 active; in the data active = inhibition above about 50%;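 note: promastigotes grown with compound for 44 hours at 28 °C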
Dynein transport – inhibitors of GR-EGFP nuclear translocation, primary screen, dynein cargo transport inhibitor project, imaging, high-content, 3617.4 mouse cells; 0.47% of 220,000 active; z-score, hits read low; test concentration mostly 20 µM; stimulated with dexamethasone, 1 µM; active compounds read low;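 active = plate z-score of nuclear minus cytoplasmic receptor signal below a set negative limit, without overly bright fluorescence or cell loss, cut at about -3.5 in these data, passing the limit was not always enough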;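 note: z-score of nuclear minus cytoplasmic ring GR-EGFP intensity difference per well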
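Buffer or medium: tetracycline-free induction medium containing charcoal-stripped FBS / Reagent: dexamethasone agonist, 1.0 µM final, for 30 min / Technique: automated 10x imaging of fixed Hoechst-stained cells / Times: induction 48 h, compound 1 h, agonist 30 min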
CHOP inh – inhibitors of CHOP promoter induction, primary screen, cell-based, unfolded protein response, luciferase reporter; CHO-K1 CHOP-promoter luciferase, tunicamycin-induced, 15-18 h; inhibition, % at 10 µM; 3.8% of 220,000 active; AID 2732, 2010;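 active = compounds that reduced the stress-induced luciferase reporter signal by more than about 70% of percent inhibition, limit read from the data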
UPR XBP1 act – activators of adaptive XBP1 UPR arm, primary screen, cell-based, CHO-XBP1 luciferase reporter, luminescence, uHTS; activation, % at 20 µM; 0.33% of 330,000 active; IRE1-XBP1 UPR activation; percent of tunicamycin response, DMSO as zero;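 active = versus positive control, 20 µM dose yields 30% or more activation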
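assay system = CHO-XBP1 luciferase reporter cells | amount = 1000 cells/well | buffer or medium = F12 plus 10% FBS | compound dosing = single point, 20 µM final compound, 1% DMSO | incubation = 16-18 h cell attachment at 37 °C, then 6 h compound exposure | detection = Steady-Glo luminescence read | controls = tunicamycin 10 µg/mL and vehicle-only wells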
CHOP UPR activ – activators of apoptotic CHOP UPR arm, primary screen, cell-based, CHO-CHOP luciferase reporter, luminescence, uHTS | activation, % at 10 µM | AID 449763, 2010 | 0.34% of 330,000 active | UPR activation; percent of tunicamycin response over DMSO baseline;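 active = at 10 µM dose, activation of 40% or more, normalized to positive control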
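System: CHO-CHOP luciferase reporter cell line | Buffer or medium: F12 medium containing 10% fetal bovine serum | Doses: One dose, 10 µM in 0.5% DMSO | Times: 6 h compound exposure at 37 °C after overnight seeding | Signal: Luciferase luminescence | Read-out: % activation vs tunicamycin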
T cruzi repl – inhibitors of intracellular T. cruzi growth, primary screen, luminescence, NIH3T3 host cells; T. cruzi beta-gal in NIH3T3, 90 h; inhibition, % (test concentration not listed); 1.4% of 300,000 active;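 active = mean inhibition across valid replicates above about 55%, limit read from the data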;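 note: signal also drops with host cell toxicity which is not excluded here; higher percent means less beta-gal luminescence so fewer parasites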
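System: mouse NIH/3T3 fibroblasts infected with β-gal-expressing T. cruzi Tulahuen C4 / Input: NIH/3T3 cells, 5,000 per well / Buffer or medium: Low-serum DMEM with 2% FBS / Probe or stimulus: 5000 reporter trypomastigotes per well / Schedule: ≥90 h infection period, 3 h prior cell attachment / Measured by: GalScreen luminescence, 60 min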
Numbers stand for hits; . = inactive; / = not tested or not shown.

SMILES	Lmaj promast	Dynein transport	CHOP inh	UPR XBP1 act	CHOP UPR activ	T cruzi repl
CSc1nc(N)c2ncn([C@@H]3O[C@H](COP(=O)(O)OP(=O)(O)O)[C@H](O)C3O)c2n1 (stereo partly specified)	/	/	.	/	/	/
COc1ccccc1C1/C(=C(\O)c2ccc3c(c2)OCCO3)C(=O)C(=O)N1CCCn1ccnc1 (stereo unspecified)	/	/	/	.	.	.
NCCc1nnc(SCc2ccccc2Cl)o1	/	.	.	.	.	.
COc1ccc(NS(=O)(=O)c2ccc(N3CCOCC3)c(NC(=O)c3ccccc3Cl)c2)cc1	97.5	.	.	.	.	.
CCc1nn(CC(=O)N2CCN(c3ccc(OC)cc3)CC2)c(=O)c2cc3occc3n12	/	/	/	.	.	.
Cn1c2c(c(=O)n(C)c1=O)C(C(F)(F)F)(C(F)(F)F)N=C(CCC1CCCCC1)N2	90	.	.	.	.	.
COC(=O)c1cc(S(=O)(=O)NCCN2CCOCC2)cn1C	/	/	/	.	.	.
CCN(Cc1ccc(O)cc1)CC1CCCN(CCc2cccc(F)c2)C1 (stereo unspecified)	/	/	/	.	.	60.7
CCN(CC)CCN(C(=O)CN1C(=O)c2ccccc2C1=O)c1nc2cc3c(cc2s1)OCO3	/	/	/	.	.	57.4
Cc1ccc([N+](=O)[O-])cc1NC(=O)CN(C1CCCCC1)S(=O)(=O)c1ccc(Cl)cc1	73.3	/	.	/	/	59.0
CCCC(=O)Nc1cccc(NC(=O)c2cccc([N+](=O)[O-])c2C)c1	.	.	.	.	.	.
CC(C)c1ccccc1NC(=O)c1cccc(NC(=O)c2ccccc2)c1	91	.	.	.	.	.
N#C/C(=C/c1ccc(F)cc1)c1nnc(NC(=O)c2ccccc2)s1	/	.	73	.	.	.
CCn1c(SCC(=O)Nc2ccc(F)cc2)nnc1-c1cnccn1	/	/	/	.	.	.
COCc1cc(CN2CCCC2)c(O)c2ncccc12	100.5	.	/	.	.	64.3
CN(Cc1ccccc1)CC(O)COc1ccc(CNCc2nccn2C)cc1 (stereo unspecified)	.	.	.	.	.	.
COc1ccc(NC(=O)c2ccc(Cl)nc2)cc1S(=O)(=O)N1CCOCC1	/	/	/	.	.	/
O=C(COc1ccccc1F)Nc1c2c(nn1-c1ccccc1)CS(=O)(=O)C2	/	/	/	.	.	.
Cc1ccc(NC(=O)C(C)OC(=O)c2ccc(NC(=O)CC#N)cc2)cc1S(=O)(=O)N1CCOCC1 (stereo unspecified)	/	/	/	.	.	.
COc1ccc(CCNC(=O)CC(c2ccccc2)c2cccc(C)c2O)cc1OC (stereo unspecified)	.	.	.	.	.	.
COc1cccc(C(=O)Oc2c(Br)cc(Br)cc2/C=N/NC(=O)c2cc(C)[nH]n2)c1	78	.	.	.	.	61
O=C(Cc1ccc(-n2c(=O)c3ccccc3n(Cc3ccccc3F)c2=O)cc1)NCC1CCCO1 (stereo unspecified)	99	.	.	.	.	.
O=C(CCl)NCc1cc(-c2ccc(Cl)cc2)no1	71.3	.	.	.	.	.
COc1ccc(C)cc1S(=O)(=O)N(CC(=O)Nc1cccc([N+](=O)[O-])c1)c1ccccc1	56.0	.	.	.	.	.
CCC(C)NC(=S)Nc1ccc2nc(N3CCN(CC)CC3)cc(C)c2c1 (stereo unspecified)	94.2	.	.	.	.	.
SMILES	Lmaj promast	Dynein transport	CHOP inh	UPR XBP1 act	CHOP UPR activ	T cruzi repl
CCOC(=O)Cc1csc(NS(=O)(=O)c2ccc(OC)cc2)n1	.	.	.	.	.	.
COCCNc1ncnc2c1[nH]c1ccccc12	/	.	.	.	.	.
CC1(C)Cc2c(cnn2-c2ccccc2)-c2c1c1ccccc1n2CC(O)CBr (stereo unspecified)	.	.	95.4	.	.	.
CCCCCn1c(=O)[nH]c2cc(C(=O)NCCCN3CCCCC3CC)ccc2c1=O (stereo unspecified)	/	/	/	.	.	.
COC(=O)c1ccc(C)c(NS(=O)(=O)c2ccc3c(c2)OCCO3)c1	100	.	/	.	.	.
CCc1cccc(OCCCN2C(=O)NC(C)(C)C2=O)c1	.	.	.	.	.	.
Cc1cc(C)cc(C(=O)N(CCc2ccccc2)C2CC3CCC(C2)N3C)c1 (stereo unspecified)	/	/	/	.	.	.
C=CCn1c(=NC(=O)C2CC2)sc2cc(NC(C)=O)ccc21	.	.	.	.	.	.
CN(C)S(=O)(=O)N1CCC(Oc2cccc(C(=O)NC3CCOC3)c2)CC1 (stereo unspecified)	/	/	/	.	.	.
COc1ccc2cc3cc(C(=O)NCCN4CCN(Cc5ccccc5)CC4)oc3nc2c1	95.0	.	.	.	.	63.7
CCOc1ccc(CN2CCN(Cc3cccn3-c3ncccn3)CC2CCO)cc1 (stereo unspecified)	.	.	.	.	.	.
Cc1ccccc1CNS(=O)(=O)c1c(C)[nH]c(C)c1C(=O)N1CCCCC1	/	/	/	.	.	.
COc1ccc2cc3cc(C(=O)NCCN4CCc5ccccc5C4)oc3nc2c1	98.9	.	.	.	.	.
CC1CCC(C(C)C)C(OC(=O)CSc2n[nH]c(=O)[nH]c2=O)C1 (stereo unspecified)	.	.	.	.	.	.
CCc1ccc(CN2CCC(N3CCC(C(=O)N4CCCC4)CC3)CC2)o1	/	/	/	.	.	.
COc1ccc(C(=O)C2CCCN(Cc3cccc4c3OCO4)C2)cc1OC (stereo unspecified)	78	.	.	.	.	62
C=CCn1c(C)cc(-c2csc(NC)n2)c1C	96.1	.	.	/	/	/
Cc1ccc(C(=O)NCC(c2ccc(F)cc2)N2CCOCC2)s1 (stereo unspecified)	/	/	/	.	.	/
CN(c1ccccc1)S(=O)(=O)c1cccc(NC(=O)CSc2nncn2C)c1	57	.	.	.	.	.
O=C(/C=C/c1ccccc1)NC1CC2CCC1C2 (stereo unspecified)	53	.	.	.	.	.
CCN1C(=O)C(CC(=O)Nc2ccc(OC)cc2)N(CCCN2CCN(c3ccc(F)cc3)CC2)C1=S (stereo unspecified)	73	.	.	.	.	.
CC1CCN(CCCNC(=O)c2ccc(CSCc3cccc(Cl)c3)o2)CC1	100	.	.	.	.	.
CN(CCOc1ccccc1)S(=O)(=O)c1ccc2oc3ccccc3c2c1	55.5	.	.	.	.	.
